From ChEMBL document CHEMBL5705890, “Antitumor activity of an allosteric inhibitor of centromere-associated protein-E” (Proc Natl Acad Sci U S A, 2010)

Key:
[1] = molecular target: Centromere-associated protein E (Homo sapiens, UniProt Q02224, I182L/K184T/T183A); assay: Binding affinity to human CENP-E I182L/T183A/K184T mutant assessed as inhibition constant
[2] = molecular target: Centromere-associated protein E (Homo sapiens, UniProt Q02224, I182L/T183A); assay: Binding affinity to human CENP-E I182L/T183A mutant assessed as inhibition constant
Sequence of Centromere-associated protein E (Homo sapiens, UniProt Q02224, I182L/T183A) (Q02224 whole entry I182L/T183A): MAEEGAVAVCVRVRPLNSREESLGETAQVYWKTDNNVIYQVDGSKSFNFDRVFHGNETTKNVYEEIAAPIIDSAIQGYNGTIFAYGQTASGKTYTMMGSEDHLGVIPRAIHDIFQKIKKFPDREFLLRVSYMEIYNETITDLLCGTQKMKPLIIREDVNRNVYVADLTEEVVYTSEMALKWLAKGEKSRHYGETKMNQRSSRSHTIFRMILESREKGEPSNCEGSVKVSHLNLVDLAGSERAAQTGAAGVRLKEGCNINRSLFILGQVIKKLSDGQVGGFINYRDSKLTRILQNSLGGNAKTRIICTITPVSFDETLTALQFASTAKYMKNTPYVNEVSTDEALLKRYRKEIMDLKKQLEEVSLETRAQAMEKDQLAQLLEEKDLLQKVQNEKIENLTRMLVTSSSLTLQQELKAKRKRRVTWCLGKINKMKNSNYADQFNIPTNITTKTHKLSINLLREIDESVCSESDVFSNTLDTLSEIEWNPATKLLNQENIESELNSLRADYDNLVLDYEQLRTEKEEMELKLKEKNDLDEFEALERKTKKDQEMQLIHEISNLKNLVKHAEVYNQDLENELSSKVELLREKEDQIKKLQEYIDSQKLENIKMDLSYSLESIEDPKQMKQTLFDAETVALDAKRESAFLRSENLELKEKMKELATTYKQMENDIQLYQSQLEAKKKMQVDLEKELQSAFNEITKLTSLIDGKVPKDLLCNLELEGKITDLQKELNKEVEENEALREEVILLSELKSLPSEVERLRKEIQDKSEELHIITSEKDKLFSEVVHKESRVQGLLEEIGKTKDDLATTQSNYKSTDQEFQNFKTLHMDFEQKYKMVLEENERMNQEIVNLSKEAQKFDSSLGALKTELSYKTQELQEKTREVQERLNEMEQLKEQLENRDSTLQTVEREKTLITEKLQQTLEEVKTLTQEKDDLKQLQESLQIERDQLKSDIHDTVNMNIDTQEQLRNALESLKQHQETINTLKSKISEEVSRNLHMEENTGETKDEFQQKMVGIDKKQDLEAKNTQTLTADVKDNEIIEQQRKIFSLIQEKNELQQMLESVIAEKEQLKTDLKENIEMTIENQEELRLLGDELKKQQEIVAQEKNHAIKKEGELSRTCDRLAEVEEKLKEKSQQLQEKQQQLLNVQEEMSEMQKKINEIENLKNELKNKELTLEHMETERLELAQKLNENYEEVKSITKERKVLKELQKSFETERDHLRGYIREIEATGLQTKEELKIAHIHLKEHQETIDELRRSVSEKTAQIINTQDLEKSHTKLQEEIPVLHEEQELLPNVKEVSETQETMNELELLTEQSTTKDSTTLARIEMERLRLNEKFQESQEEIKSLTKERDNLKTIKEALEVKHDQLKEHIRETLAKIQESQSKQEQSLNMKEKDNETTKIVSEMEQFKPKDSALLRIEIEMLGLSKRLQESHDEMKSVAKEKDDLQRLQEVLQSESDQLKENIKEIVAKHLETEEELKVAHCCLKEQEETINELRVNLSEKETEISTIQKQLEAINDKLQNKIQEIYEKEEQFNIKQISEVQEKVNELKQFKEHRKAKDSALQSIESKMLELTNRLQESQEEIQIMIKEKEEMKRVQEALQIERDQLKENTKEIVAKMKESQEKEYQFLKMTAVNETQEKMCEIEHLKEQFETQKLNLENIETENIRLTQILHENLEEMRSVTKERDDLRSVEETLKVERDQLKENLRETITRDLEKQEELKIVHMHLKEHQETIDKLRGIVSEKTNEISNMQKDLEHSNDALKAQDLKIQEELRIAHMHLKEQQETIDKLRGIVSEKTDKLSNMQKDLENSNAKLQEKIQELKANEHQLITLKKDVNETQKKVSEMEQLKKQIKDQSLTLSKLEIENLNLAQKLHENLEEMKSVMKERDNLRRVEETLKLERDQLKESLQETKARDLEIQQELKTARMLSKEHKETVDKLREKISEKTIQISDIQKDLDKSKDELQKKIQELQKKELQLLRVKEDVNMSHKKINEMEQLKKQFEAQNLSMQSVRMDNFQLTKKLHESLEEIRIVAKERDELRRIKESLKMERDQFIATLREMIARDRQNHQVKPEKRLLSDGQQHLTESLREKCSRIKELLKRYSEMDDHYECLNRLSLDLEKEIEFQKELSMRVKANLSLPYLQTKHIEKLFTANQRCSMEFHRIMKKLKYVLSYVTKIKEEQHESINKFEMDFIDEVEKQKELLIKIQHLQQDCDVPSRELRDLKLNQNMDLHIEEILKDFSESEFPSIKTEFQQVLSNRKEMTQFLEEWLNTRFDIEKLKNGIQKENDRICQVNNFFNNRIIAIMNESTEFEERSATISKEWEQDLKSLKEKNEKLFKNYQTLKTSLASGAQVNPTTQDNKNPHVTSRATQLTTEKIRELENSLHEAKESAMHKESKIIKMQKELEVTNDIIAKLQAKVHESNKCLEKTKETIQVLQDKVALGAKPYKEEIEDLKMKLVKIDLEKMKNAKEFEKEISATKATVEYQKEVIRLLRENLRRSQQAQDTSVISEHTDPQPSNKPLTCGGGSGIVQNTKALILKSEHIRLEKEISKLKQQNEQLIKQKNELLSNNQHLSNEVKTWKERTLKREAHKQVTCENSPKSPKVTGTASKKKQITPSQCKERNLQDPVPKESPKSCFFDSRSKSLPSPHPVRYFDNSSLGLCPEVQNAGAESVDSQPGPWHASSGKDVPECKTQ

[3] = test system: CWR22R; assay: Anticancer activity against human 22Rv1 cells assessed as cell growth inhibition measured after 72 hrs by DAPI staining based analysis; assay type: functional
How it was run: (§1)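 Cells were seeded and, after 24 h, DNA content was read as T0. Cells were then exposed to varying drug concentrations for a further 72 h (T72). Fixed cells were DAPI-stained and DNA content measured by automated imaging. T72 values were normalized to T0. GI50 is the concentration giving 50% growth inhibition between T0 and Ymax, obtained by curve fitting.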

[4] = test system: A2780; assay: Anticancer activity against human A2780 cells assessed as cell growth inhibition measured after 72 hrs by DAPI staining based analysis; assay type: functional; how it was run: as §1
[5] = test system: C-33-A; assay: Anticancer activity against human C-33-A cells assessed as cell growth inhibition measured after 72 hrs by DAPI staining based analysis; assay type: functional
How it was run: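 Cells were seeded, and DNA content at 24 h after seeding (T0) was read by imaging of fixed, DAPI-stained cells. Cells were then exposed to a range of drug concentrations for a further 72 h (T72) and DNA content was read again. T72 values were normalized to T0, and GI50 was taken from curve fits as the concentration giving 50% growth inhibition relative to T0 and Ymax.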

[6] = test system: D283 Med; assay: Anticancer activity against human D283 Med cells assessed as cell growth inhibition measured after 72 hrs by DAPI staining based analysis; assay type: functional
How it was run: (§2)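 Cells seeded, DAPI-stained DNA content of fixed cells read by imaging 24 h after seeding (T0), and again after a further 72 h exposure to a range of drug concentrations (T72). T72 values were normalized to T0. Curve fits gave the concentration producing 50% growth inhibition relative to T0 and Ymax (GI50).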

[7] = test system: DBTRG-05MG; assay: Anticancer activity against human DBTRG-05MG cells assessed as cell growth inhibition measured after 72 hrs by DAPI staining based analysis; assay type: functional; how it was run: as §2
[8] = test system: HPAF-II; assay: Anticancer activity against human HPAF-II cells assessed as cell growth inhibition measured after 72 hrs by DAPI staining based analysis; assay type: functional
[9] = test system: K562; assay: Anticancer activity against human K562 cells assessed as cell growth inhibition measured after 72 hrs by DAPI staining based analysis; assay type: functional
[10] = test system: LNCaP; assay: Anticancer activity against human LNCaP cells assessed as cell growth inhibition measured after 72 hrs by DAPI staining based analysis; assay type: functional
[11] = test system: MDA-MB-453; assay: Anticancer activity against human MDA-MB-453 cells assessed as cell growth inhibition measured after 72 hrs by DAPI staining based analysis; assay type: functional
[12] = test system: MES-SA; assay: Anticancer activity against human MES-SA cells assessed as cell growth inhibition measured after 72 hrs by DAPI staining based analysis; assay type: functional
[13] = test system: NCI-H508; assay: Anticancer activity against human NCI-H508 cells assessed as cell growth inhibition measured after 72 hrs by DAPI staining based analysis; assay type: functional
[14] = test system: NCI-H526; assay: Anticancer activity against human NCI-H526 cells assessed as cell growth inhibition measured after 72 hrs by DAPI staining based analysis; assay type: functional
[15] = test system: OVCAR-8; assay: Anticancer activity against human OVCAR-8 cells assessed as cell growth inhibition measured after 72 hrs by DAPI staining based analysis; assay type: functional
[16] = test system: RPMI-2650; assay: Anticancer activity against human RPMI-2650 cells assessed as cell growth inhibition measured after 72 hrs by DAPI staining based analysis; assay type: functional
[17] = test system: RPMI-8226; assay: Anticancer activity against human RPMI-8226 cells assessed as cell growth inhibition measured after 72 hrs by DAPI staining based analysis; assay type: functional
[18] = test system: SH-4; assay: Anticancer activity against human SH-4 cells assessed as cell growth inhibition measured after 72 hrs by DAPI staining based analysis; assay type: functional
[19] = test system: SW872; assay: Anticancer activity against human SW872 cells assessed as cell growth inhibition measured after 72 hrs by DAPI staining based analysis; assay type: functional
[20] = test system: A498; assay: Anticancer activity against human A498 cells assessed as cell doubling measured for 72 hrs by DAPI staining based analysis; assay type: functional
[21] = Anticancer activity against human A7 cells assessed as cell doubling measured for 72 hrs by DAPI staining based analysis; assay type: functional
[22] = test system: ACHN; assay: Anticancer activity against human ACHN cells assessed as cell doubling measured for 72 hrs by DAPI staining based analysis; assay type: functional
[23] = Anticancer activity against human BC-2 cells assessed as cell doubling measured for 72 hrs by DAPI staining based analysis; assay type: functional
[24] = test system: BT-20; assay: Anticancer activity against human BT-20 cells assessed as cell doubling measured for 72 hrs by DAPI staining based analysis; assay type: functional
[25] = test system: CAL-62; assay: Anticancer activity against human CAL-62 cells assessed as cell doubling measured for 72 hrs by DAPI staining based analysis; assay type: functional
[26] = test system: HEC-1-A; assay: Anticancer activity against human HEC-1-A cells assessed as cell doubling measured for 72 hrs by DAPI staining based analysis; assay type: functional
[27] = Anticancer activity against human KHOS-240S cells assessed as cell doubling measured for 72 hrs by DAPI staining based analysis; assay type: functional
[28] = test system: MES-SA; assay: Anticancer activity against human MES-SA cells assessed as cell doubling measured for 72 hrs by DAPI staining based analysis; assay type: functional
[29] = test system: NCI-H2170; assay: Anticancer activity against human NCI-H2170 cells assessed as cell doubling measured for 72 hrs by DAPI staining based analysis; assay type: functional
[30] = test system: NCI-H295R; assay: Anticancer activity against human NCI-H295R cells assessed as cell doubling measured for 72 hrs by DAPI staining based analysis; assay type: functional
[31] = test system: NCI-N87; assay: Anticancer activity against human NCI-N87 cells assessed as cell doubling measured for 72 hrs by DAPI staining based analysis; assay type: functional
[32] = Anticancer activity against human SCC-13 cells assessed as cell doubling measured for 72 hrs by DAPI staining based analysis; assay type: functional
[33] = test system: SNU1; assay: Anticancer activity against human SNU1 cells assessed as cell doubling measured for 72 hrs by DAPI staining based analysis; assay type: functional
[34] = test system: SNU-423; assay: Anticancer activity against human SNU-423 cells assessed as cell doubling measured for 72 hrs by DAPI staining based analysis; assay type: functional
[35] = test system: SNU-5; assay: Anticancer activity against human SNU-5 cells assessed as cell doubling measured for 72 hrs by DAPI staining based analysis; assay type: functional
[36] = test system: HT-29; assay: Antitumor activity against human HT-29 cells in xenograft model assessed as difference between median time to endpoint time of treated versus control group at 62.5 mg/kg; assay type: functional
[37] = test system: MCF7; assay: Antitumor activity against human MCF7 cells in xenograft model assessed as difference between median time to endpoint time of treated versus control group at 125 mg/kg; assay type: functional
[38] = test system: NCI-H1299; assay: Antitumor activity against human NCI-H1299 cells in xenograft model assessed as tumor growth delay at 125 mg/kg relative to control; assay type: functional
[39] = test system: MX1; assay: Antitumor activity against human MX1 cells in xenograft model assessed as tumor growth delay at 125 mg/kg relative to control; assay type: functional

Sequence of Centromere-associated protein E (Homo sapiens, UniProt Q02224, I182L/K184T/T183A) (Q02224 whole entry I182L/T183A/K184T): as the sequence (Q02224 whole entry I182L/T183A) above, with K184T counted along it

Compound `CC(C)Oc1ccc(C(=O)N[C@H](CNC(=O)CN(C)C)Cc2ccc(-c3cn4cccc([C@H](C)O)c4n3)cc2)cc1Cl` [GSK-923295A] has a Ki [1] of 64 nM, a Ki [2] of 61 nM and a GI50 [3] of 29 nM. It also gave a GI50 [4] of 13 nM, a GI50 [5] of 47 nM and a GI50 [6] of 28 nM. It also gave a GI50 [7] of 17 nM, a GI50 [8] of 5030 nM and a GI50 [9] of 25 nM. It also gave a GI50 [10] of 76 nM, a GI50 [11] of 27 nM and a GI50 [12] of 65 nM. For the same compound, the GI50 [13] was 32 nM, the GI50 [14] was 88 nM and the GI50 [15] was 50 nM. It also gave a GI50 [16] of 36 nM, a GI50 [17] of 27 nM and a GI50 [18] of 44 nM. The GI50 [19] was 37 nM, the Activity [20] was 1.11 and the Activity [21] was 2.17. It also gave an Activity [22] of 2.51, an Activity [23] of 1.94 and an Activity [24] of 4.17. For the same compound, the Activity [25] was 3.31, the Activity [26] was 2.67 and the Activity [27] was 2.44. It also gave an Activity [28] of 3.22, an Activity [29] of 1.69 and an Activity [30] of 1.52. It also gave an Activity [31] of 2.53, an Activity [32] of 3.39 and an Activity [33] of 2.64. For the same compound, the Activity [34] was 1.44, the Activity [35] was 1.47 and the Time [36] was 2.7 days. For the same compound, the Time [37] was 15.8 days, the Activity [38] was 76% and the Activity [39] was 26%.
